Measurements taken from article PMC7429274 (ACS infectious diseases, 2020).
Primed or numbered codes have the meaning given here. Ends that are not written are not given here. FITC′ = fluorescein isothiocyanate label

What was measured:
[1] = test system: planktonic P. aeruginosa cells (PAO1, TdTomato); assay: Probe binding to planktonic cells by flow cytometry; assay type: cell-based, Pseudomonas aeruginosa; conditions: 10, 5 or 1 μM, 30 min, room temperature, Fig. S2
Outline: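 PAO1 with constitutive TdTomato plasmid was diluted 1:100 in LB without NaCl and grown 3 h at 37°C, 200 rpm, to mid-log. Cells were pelleted, resuspended in PBS at 10⁸ CFU/mL, labelled with FITC-peptide, washed, and fixed in 4% PFA for 20 min. 10,000 events per sample, gated on FSC/SSC and excluding low-TdTomato events. FITC MFI was normalised to autofluorescence. Two biological replicates, mean ± standard deviation.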

[2] = test system: Human A549 type II alveolar epithelial cells; assay: Epithelial cell infection model, CLSM colocalization with epithelial cells; assay type: cell-based; conditions: uninfected A549 cells, Fig. S8
Outline: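 A549 cells seeded at 20,000/well in RPMI 1640 with 10% FBS and 100 U pen/strep for 3 days to ~70% confluency, then prelabelled with 1 μM cell tracker blue for 20 min at 37°C. Washed twice in warm PBS, stained with 2 μM FITC-labelled peptide for 1 h at 37°C, washed twice, fixed in 4% paraformaldehyde for 30 min. CLSM with 60x oil objective.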

[3] = test system: flow cell-grown P. aeruginosa PAO1 biofilms; assay: Peptide labeling of flow-grown biofilms by CLSM; assay type: cell-based, Pseudomonas aeruginosa; conditions: 24 h flow cell biofilms; for Biofilm labeling (CLSM): 2 μM peptide in PBS, 1 h, room temperature; for Labeling pattern / localization within biofilms (CLSM): 2 μM peptide, single slice at mid-height
[4] = test system: P. aeruginosa-infected wounds; assay: In vivo optical imaging in mouse infected wound model; design: species or system female BALB/c athymic nude mice; conditions: 6 h post probe injection, p<0.0035, Fig. S7
Outline: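 Wounded mice (6 mm dorsal biopsies, 48 h recovery) had wounds inoculated with ~10⁷ cells of a 50:50 lux-tagged/TdTomato PAO1 mix or PBS. Cy5-labelled peptide probe (60 nmoles, tail vein) or PBS was injected 24 h later; groups n=4, 3, 2. Isoflurane-anaesthetised mice were imaged at 3, 6 and 18 h. Bioluminescence integration was 2 s; fluorescence excitation was 640 nm. ROI wound Cy5 was normalised to surrounding non-wound tissue.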

[5] = test system: P. aeruginosa aggregates (PAO1-mCherry) on A549 cells; assay: Epithelial cell infection model, CLSM colocalization with bacteria; assay type: cell-based, Pseudomonas aeruginosa; conditions: Cy5-labeled probes, Fig. S5
[6] = test system: human primary neutrophils infected or not with PAO1-GFP+; assay: Human primary neutrophil infection model, imaging flow cytometry; assay type: cell-based
[7] = test system: P. aeruginosa-infected wounds; assay: Ex vivo CLSM of sectioned wound tissue; assay type: in vivo, female BALB/c athymic nude mice; conditions: harvested after 18 h imaging
Outline: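 Two 6 mm full-thickness dorsal wounds per mouse, occlusive dressing, 48 h recovery. Wounds were then inoculated with 60 μL containing ~10⁷ cells of a 50:50 mix of lux-tagged and TdTomato PAO1, or mock-treated with PBS. Cy5-labelled peptide probe, 60 nmoles, was given by tail vein 24 h later. After the 18 h imaging point, mice were CO₂-euthanised. Wounds were DAPI-stained (1 μg/mL, 10 min), fixed in 4% PFA for 24 h, OCT cryosectioned and imaged by CLSM.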

[8] = test system: P. aeruginosa (strain PAO1); assay: Bacterial growth inhibition; assay type: cell-based, Pseudomonas aeruginosa; conditions: Fig. S3
Outline: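 PAO1 grown from overnight culture (diluted 1:100 in LB without NaCl) at 37°C, 5% CO₂, 200 rpm to mid-log (OD₆₀₀ 0.5), pelleted, resuspended in Mueller-Hinton broth to OD₆₀₀ 0.1 (~10⁷ CFU/mL). Serially diluted FITC-labelled peptide added in triplicate; gentamycin 10 μg/mL positive control, PBS mock. OD₆₀₀ read every 30 min for 16 h at 37°C, 5% CO₂. Background-corrected mean OD normalised to PBS wells, as percentage.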

Substance | Labeling of planktonic P. aeruginosa cells (FITC MFI, flow cytometry) [1] | Targeting of epithelial cells in the absence of infection [2] | Biofilm labeling (CLSM) [3] | Labeling pattern / localization within biofilms (CLSM) [3] | also measured
^aFITC-WWRRWWR [WR8-FITC] | to a lesser degree than LG21-FITC and LL37-FITC | moderate targeting of these cells | biofilm labeling was observed | penetrated into biofilms | 
^aFITC-WPRRPWRR ({FITC′}-WPRRPWRR) [WR8-Pro-FITC] | minimal targeting of P. aeruginosa cells |  | complete lack of binding |  | 
^aFITC-LLPIVGNLLKSLLGWKRKRFG [LG21-FITC] | greatest targeting of planktonic cells | did not target epithelial cells in the absence of infection | biofilm labeling was observed | localized to the periphery of biofilms | 
^aFITC-TGRAKRRMQYNRR [UBI29-41-FITC, reference compound] | minimal targeting of P. aeruginosa cells |  | failed to label biofilms |  | 
(4Iph)(f)LPNSNHIKQGL-FITC^b [4Iphf-HN17-FITC] | to a lesser degree than LG21-FITC and LL37-FITC | did not target epithelial cells in the absence of infection | biofilm labeling was observed | penetrated into biofilms | 
(4Iph)(f)LPNSNHIKQGL-Cy5^b [4Iphf-HN17-Cy5] |  |  | retained similar biofilm targeting properties |  | Cy5 signal enhancement in infected wounds vs PBS-treated wounds [4]: reached statistical significance compared to PBS-treated wounds; Targeting in the epithelial cell infection model (Cy5 probes) [5]: biofilm specificity in the epithelial cell infection model; Percentage of neutrophils that were Cy5+ ([6]; each of the four populations): greater than 87%; Colocalization between Cy5 and GFP (similarity feature) ([6]; every cell, all infected neutrophils regardless of morphology): < 0.2; Percentage of neutrophils that were Cy5+ ([6]; infected neutrophils with irregular morphology): 99.8%; Percentage of neutrophils that were Cy5+ ([6]; uninfected cells with normal morphology): 87.8%; Cy5 fluorescence in sectioned wound tissue (CLSM) ([7]; infected wound): intense, multi-focal pockets; Cy5 fluorescence in sectioned wound tissue (CLSM) ([7]; uninfected wound): minimal Cy5 fluorescence; Bactericidal effects against P. aeruginosa [8]: no bactericidal effects
^aFITC-WWKKWWKK [WK8-FITC] | to a lesser degree than LG21-FITC and LL37-FITC | moderate targeting of these cells | biofilm labeling was observed | penetrated into biofilms | 
^aFITC-KRNQRMARYRRGT ({FITC′}-KRNQRMARYRRGT) [UBIsc-FITC, reference compound] | minimal targeting of P. aeruginosa cells |  | failed to label biofilms |  | 
^aFITC-LLGDFFRKSKEKIGKEFKRIVQRIKDFLRNLVPRTES [LL37-FITC, reference compound] | greatest targeting of planktonic cells |  | biofilm labeling was observed | localized to the periphery of biofilms | 
